ChEMBL document CHEMBL1132495, “Alpha(2) adrenoceptor agonists as potential analgesic agents. 1. (Imidazolylmethyl)oxazoles and -thiazoles” (J Med Chem, 1999)

How the values were obtained:
Mus musculus [1] = organism: Mus musculus; assay: Mouse Acetylcholine-induced Abdominal Irritant Test activity (MAIT); type: functional; settings: Abdomen
In short: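 Male CD-1 mice, 18-24 g, fed ad libitum until testing. Compound or vehicle given orally by gavage; at set intervals afterwards, acetylcholine bromide 5.5 mg/kg i.p. Mice observed in bell jars for a single abdominal response; % antinociception per dose taken from responder counts. ED50 with 95% confidence limits by Litchfield-Wilcoxon probit analysis, including a chi-square test for linearity.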

[2] = biological target: T1, Adrenergic receptor alpha-2 (Rattus norvegicus, UniProt P22086+P19328+P22909); assay: In vitro binding affinity against alpha-2 adrenergic receptor in rat
T1 sequence (P22086 whole entry): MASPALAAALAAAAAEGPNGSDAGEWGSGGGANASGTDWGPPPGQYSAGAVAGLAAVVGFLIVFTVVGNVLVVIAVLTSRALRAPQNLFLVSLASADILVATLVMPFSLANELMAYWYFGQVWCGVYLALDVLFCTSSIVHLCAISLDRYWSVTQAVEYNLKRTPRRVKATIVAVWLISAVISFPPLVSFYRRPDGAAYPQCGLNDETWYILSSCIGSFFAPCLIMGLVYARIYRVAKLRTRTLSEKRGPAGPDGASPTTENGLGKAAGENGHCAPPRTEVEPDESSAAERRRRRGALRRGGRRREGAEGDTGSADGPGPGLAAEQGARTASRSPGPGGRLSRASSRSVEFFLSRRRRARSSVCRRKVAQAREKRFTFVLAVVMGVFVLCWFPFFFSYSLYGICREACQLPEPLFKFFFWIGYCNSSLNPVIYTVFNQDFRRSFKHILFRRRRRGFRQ
T1 sequence (P19328 whole entry): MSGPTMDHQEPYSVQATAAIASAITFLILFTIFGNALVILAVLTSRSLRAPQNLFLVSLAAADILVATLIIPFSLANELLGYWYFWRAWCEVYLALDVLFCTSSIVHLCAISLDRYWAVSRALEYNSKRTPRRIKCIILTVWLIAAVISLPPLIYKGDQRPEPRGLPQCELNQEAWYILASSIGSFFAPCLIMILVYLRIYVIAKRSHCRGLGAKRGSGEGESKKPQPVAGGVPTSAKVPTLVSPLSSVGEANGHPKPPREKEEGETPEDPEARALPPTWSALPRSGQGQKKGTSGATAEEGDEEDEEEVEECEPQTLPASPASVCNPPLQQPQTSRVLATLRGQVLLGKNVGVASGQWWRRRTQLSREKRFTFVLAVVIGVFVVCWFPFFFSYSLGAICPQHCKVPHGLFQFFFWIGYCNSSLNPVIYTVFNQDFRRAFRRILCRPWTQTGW
T1 sequence (P22909 whole entry): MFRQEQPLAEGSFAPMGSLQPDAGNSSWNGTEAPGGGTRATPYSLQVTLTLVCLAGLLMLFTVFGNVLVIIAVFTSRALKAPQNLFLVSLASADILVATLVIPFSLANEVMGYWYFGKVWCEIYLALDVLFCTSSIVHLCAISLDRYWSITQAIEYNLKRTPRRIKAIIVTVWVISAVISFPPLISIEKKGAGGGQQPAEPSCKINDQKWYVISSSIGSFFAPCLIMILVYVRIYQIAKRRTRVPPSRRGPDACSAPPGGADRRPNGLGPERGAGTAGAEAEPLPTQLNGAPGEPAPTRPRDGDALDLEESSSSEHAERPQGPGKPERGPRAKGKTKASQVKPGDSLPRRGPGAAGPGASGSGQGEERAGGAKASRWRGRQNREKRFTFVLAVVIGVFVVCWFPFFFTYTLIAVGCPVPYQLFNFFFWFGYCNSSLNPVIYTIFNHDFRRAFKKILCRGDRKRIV
In short: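 Rat cortex synaptic membranes (male Wistar rats, 150-250 g; homogenized in HEPES-sucrose, spun at 1000g then 42000g, pellet washed in 3 mM K phosphate pH 7.5 with 30 min 25 °C preincubation). Displacement of [3H]p-aminoclonidine (0.1 nM), 20 min at 25 °C; filtration, scintillation counting. 8-10 concentrations in triplicate; Ki from single-site fit, nonspecific binding as fitted parameter.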

Mus musculus [3] = organism: Mus musculus; assay: Mouse Acetylcholine-induced Abdominal Irritant Test activity(MAIT) of the compound.; settings: Abdomen

| Structure (SMILES) | ED50 (Mus musculus [1]) | Ki [2] | ED50 (Mus musculus [3]) |
| --- | --- | --- | --- |
| CCc1nc(Cc2c[nH]cn2)c(C)s1 | > 30 mg/kg | 57 nM |  |
| CCCCc1nc(Cc2c[nH]cn2)c(CCCC)s1 | > 30 mg/kg | 35 nM |  |
| Cc1nc(C)c(Cc2c[nH]cn2)s1 | 1 mg/kg | 8 nM |  |
| CCc1nc(Cc2c[nH]cn2)c(CC)s1 | 1.8 mg/kg | 17 nM |  |
| CCc1nc(CC)c(Cc2c[nH]cn2)s1 | > 30 mg/kg | 23 nM |  |
| CCc1csc(Cc2c[nH]cn2)n1 | > 30 mg/kg | 36 nM |  |
| CCc1sc(C)nc1Cc1c[nH]cn1 | 2.3 mg/kg | 10 nM |  |
| CCc1nc(Cc2c[nH]cn2)c(CC)o1 | 2.8 mg/kg | 58 nM |  |
| CC(C)c1nc(Cc2c[nH]cn2)c(C(C)C)o1 | 6.9 mg/kg | 714 nM |  |
| CCc1sc(C(C)C)nc1Cc1c[nH]cn1 | 7.5 mg/kg | 28 nM |  |
| CCc1nc(Cc2c[nH]cn2)sc1C | > 30 mg/kg | 18 nM |  |
| Cc1nc(C)c(C(c2ccccc2)c2c[nH]cn2)s1 (centres undefined) | > 30 mg/kg | 269 nM |  |
| c1ccc2sc(Cc3c[nH]cn3)nc2c1 | > 30 mg/kg | 18 nM |  |
| CCc1nc(Cc2ncc[nH]2)c(CC)s1 | > 30 mg/kg | > 1000 nM |  |
| CCCc1nc(Cc2c[nH]cn2)c(CCC)s1 | 30 mg/kg | 97 nM |  |
| CCc1nc(C(C)c2c[nH]cn2)c(CC)s1 (centres undefined) | 16 mg/kg | 407 nM |  |
| CC(C)c1nc(Cc2c[nH]cn2)c(C(C)C)s1 | 23.8 mg/kg | 285 nM |  |
| Cc1nc(C)c(C(C)c2c[nH]cn2)s1 (centres undefined) | > 30 mg/kg | 60 nM |  |

| Structure (SMILES) | ED50 (Mus musculus [1]) | Ki [2] | ED50 (Mus musculus [3]) |
| --- | --- | --- | --- |
| CCc1sc(-c2ccccc2)nc1Cc1c[nH]cn1 | 15 mg/kg | 13 nM |  |
| Cc1cccc(C(C)c2c[nH]cn2)c1C (single isomer, unassigned) [DEXMEDETOMIDINE] |  | 0.015 nM | 0.09 mg/kg |
| CCc1nc(Cc2[nH]cnc2C)c(CC)s1 [ENTRY 68 A] |  | 53 nM |  |
| c1nc(Cc2nc3c(s2)CCCC3)c[nH]1 | > 30 mg/kg | 110 nM |  |
| CCc1nc(Cc2nc[nH]n2)c(CC)s1 | > 30 mg/kg | > 1000 nM |  |
| CCc1nc(C(Cc2ccccc2)c2c[nH]cn2)c(CC)s1 (centres undefined) | > 30 mg/kg | 37 nM |  |
| CCc1nc(Cc2cn[nH]n2)c(CC)s1 | > 30 mg/kg | > 1000 nM |  |
| CCc1nc(Cc2c[nH]cn2)c(C(C)C)s1 | 25.3 mg/kg | 235 nM |  |
| CCc1sc(C(F)(F)F)nc1Cc1c[nH]cn1 | 20.3 mg/kg | 320 nM |  |
| c1nc(Cc2nc3c(s2)CCC3)c[nH]1 | > 30 mg/kg | 28 nM |  |
| CCc1nc(Cc2c[nH]cn2)sc1CC | > 30 mg/kg | 86 nM |  |
| Cc1nc(Cc2c[nH]cn2)c(C)o1 | > 30 mg/kg | > 1000 nM |  |
| Cc1nc(Cc2c[nH]cn2)sc1C | 1.7 mg/kg | 11 nM |  |
| Cc1nc(Cc2c[nH]cn2)c(C)s1 | > 30 mg/kg | 38 nM |  |
| CCc1sc(Cc2c[nH]cn2)nc1C | 2.8 mg/kg | 18 nM |  |
| CCc1cnc(Cc2c[nH]cn2)s1 | > 30 mg/kg | 381 nM |  |
| CCc1nc(CC)c(C(C)c2c[nH]cn2)s1 (centres undefined) | > 30 mg/kg | 97 nM |  |
